Data set [1] concerns Trypanosoma brucei brucei. Briefly: Trypanocidal activity against Trypanosoma brucei brucei assessed as reduction in intracellular ATP production incubated for 72 hrs by CellTiter-Glo luminescent cell viability assay. In kind it is functional, organism-based. Put shortly: (§1)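 Bloodstream trypanosomes in 96-well culture were exposed to compound in 5-fold serial dilutions from 25 µg/mL to 1.6 ng/mL for 72 h. Seeding and temperature: T. b. brucei, T. b. gambiense and T. b. rhodesiense at 5×10^3 cells/mL and 37 °C; T. evansi at 1×10^4 cells/mL and 37 °C; T. congolense at 2×10^5 cells/mL and 33 °C. Viability was read as intracellular ATP by CellTiter-Glo luminescence. Three replicates; IC50 calculated.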

Data set [2] concerns Trypanosoma brucei gambiense. The data set is described as follows: Trypanocidal activity against Trypanosoma brucei gambiense assessed as reduction in intracellular ATP production incubated for 72 hrs by CellTiter-Glo luminescent cell viability assay. It counts as functional, organism-based. Put shortly: as §1
Data set [3] deals with Trypanosoma brucei rhodesiense. Briefly: Trypanocidal activity against Trypanosoma brucei rhodesiense assessed as reduction in intracellular ATP production incubated for 72 hrs by CellTiter-Glo luminescent cell viability assay. In kind it is functional, organism-based. In a few lines:
as §1

For the next data set, the system named is Trypanosoma congolense. Briefly: Trypanocidal activity against Trypanosoma congolense assessed as reduction in intracellular ATP production incubated for 72 hrs by CellTiter-Glo luminescent cell viability assay. It counts as functional, organism-based. Put shortly: as §1
In another data set the test system is Trypanosoma evansi. The data set is described as follows: Trypanocidal activity against Trypanosoma evansi assessed as reduction in intracellular ATP production incubated for 72 hrs by CellTiter-Glo luminescent cell viability assay. It counts as functional, organism-based. Put shortly:
as §1

Data set [4] can be described thus: Selectivity ratio of IC50 for trypanocidal activity against Trypanosoma congolense to trypanocidal activity against Trypanosoma evansi. In kind it is functional.
For another data set, the system named is MDBK cells (Bos taurus). The data set is described as follows: Cytotoxicity against bovine MDBK cells assessed as reduction in cell viability incubated for 72 hrs by CCK8 assay.
A short description of data set [5]: Selectivity index, ratio of IC50 for cytotoxicity against bovine MDBK cells to IC50 for Trypanocidal activity against Trypanosoma evansi.
Data set [6] is described as follows: Selectivity index, ratio of IC50 for cytotoxicity against bovine MDBK cells to IC50 for Trypanocidal activity against Trypanosoma congolense.
The nature of data set [7]: Selectivity index, ratio of IC50 for cytotoxicity against bovine MDBK cells to IC50 for Trypanocidal activity against Trypanosoma brucei brucei. As to conditions: cattle.
Data set [8] in a line: Selectivity index, ratio of IC50 for cytotoxicity against bovine MDBK cells to IC50 for Trypanocidal activity against Trypanosoma brucei gambiense. As to conditions: cattle.
Data set [9] can be described thus: Selectivity index, ratio of IC50 for cytotoxicity against bovine MDBK cells to IC50 for Trypanocidal activity against Trypanosoma brucei rhodesiense.

Turning to `Oc1ccccc1-c1coc(-c2cccc(O)c2O)n1`, the IC50 came to 1.3 µM in [1]; 1.6 µM in data set [2]; 1.5 µM in [3]; 0.85 µM with Trypanosoma congolense; 0.42 µM in the data set with Trypanosoma evansi; 9.7 µM in the data set with MDBK cells (Bos taurus). Moreover, in [4], the Ratio IC50 came to 2. Moreover, the selectivity ratio in data set [5] came to 23; in data set [6], 11; in [7], 7.5; in data set [8], 6.1; in data set [9], 6.4.
In the case of `COc1cccc(-c2ncc(-c3ccccc3OCc3ccccc3)o2)c1OC`, the IC50 amounted to 15.5 µM in [1]; 16.2 µM in data set [2]; 15.8 µM in data set [3]; 7.7 µM with Trypanosoma congolense; 16.7 µM in the data set with Trypanosoma evansi; 97.6 µM with MDBK cells (Bos taurus). The selectivity ratio in [5] came out at 5.8; in data set [6], 13; in [7] it was 6.3; in [8], 6; in data set [9], 6.2.
In the case of `COc1cccc(-c2ncc(-c3ccccc3C)o2)c1OC`, the IC50 in [1] was 39.1 µM; in data set [2], 40 µM; in data set [3], 40 µM; with Trypanosoma congolense, 3 µM; in the data set with Trypanosoma evansi it was 36 µM; with MDBK cells (Bos taurus), 56.9 µM. For the same compound, the selectivity ratio in data set [5] was 1.6; in data set [6], 19; in [7], 1.5; in data set [8] it was 1.4; in [9], 1.4.
Take `COc1cccc(-c2ncc(-c3ccccc3N(C)C)o2)c1OC`: the 50% inhibitory concentration (IC50) in [1] was 20.4 µM; in data set [2], 35.2 µM; in data set [3], 23.3 µM; with Trypanosoma congolense it was 4.6 µM; with Trypanosoma evansi, 24.7 µM; in the data set with MDBK cells (Bos taurus), > 308 µM. For the same compound, the selectivity ratio in [5] was > 12; in data set [6], > 66; in data set [7], > 15; in data set [8] it was > 8.8; in data set [9] it was > 13.

The record behind these values is ChEMBL document CHEMBL4811303, “Synthesis and evaluation of trypanocidal activity of derivatives of naturally occurring 2,5-diphenyloxazoles” (Bioorg Med Chem, 2021).
